Measured values published in ChEMBL document CHEMBL4425122, “Discovery of 1-(1H-Pyrazolo[4,3-c]pyridin-6-yl)urea Inhibitors of Extracellular Signal-Regulated Kinase (ERK) for the Treatment of Cancers” (J Med Chem, 2016).
In brackets after ≈: the same amount, converted by molar mass.

Legend:
[1] = Inhibition of ERK in human A375SM cells harboring BRAF V600E mutant assessed as inhibition of RSK phosphorylation measured after 4 hrs by mesoscale electrochemiluminescent sandwich assay; assay type: cell-based; settings: A375-SM
Method in brief: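 A375SM (BRAF V600E melanoma) cells, 10,000 per well, treated 4 h; lysed 20 min at 4 °C in Tris/NaCl/EGTA/EDTA/Triton/NaF buffer with protease and phosphatase inhibitors. Lysate captured with biotin anti-RSK1 on streptavidin MSD plate, detected with SULFO-TAG anti-pRSK (pThr359/Ser363) overnight at 4 °C; electrochemiluminescence read. IC50 from 11-point titration.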

[2] = molecular target: Mitogen-activated protein kinase 1 (Mus musculus, UniProt P63085); assay: Inhibition of mouse ERK2 preincubated for 15 mins followed by addition of IMAP peptide substrate and ATP measured after 60 mins by IMAP-FP assay
Cytochrome P450 3A4 = Cytochrome P450 3A4 (Homo sapiens, UniProt P08684); assay: Inhibition of CYP3A4 (unknown origin); assay type: ADME
[3] = molecular target: Voltage-gated inwardly rectifying potassium channel KCNH2 (Homo sapiens, UniProt Q12809); assay: Inhibition of human ERG
[4] = molecular target: Mitogen-activated protein kinase 1 (Homo sapiens, UniProt P28482); assay: Inhibition of human ERK2 preincubated for 15 mins followed by addition of IMAP peptide substrate and ATP measured after 60 mins by IMAP-FP assay
Method in brief: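 Final: 0.5 nM hERK2, 900 nM unlabeled + 80 nM labeled peptide, 30 µM ATP; 60 min, quenched with IMAP beads in binding buffer with 24 mM NaCl, read by fluorescence polarization after 60 min.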

Homo sapiens [5] = species on record: Homo sapiens; assay: Selectivity ratio, ratio of IC50 for human ERK2 to IC50 for RAF1 (unknown origin)
Homo sapiens [6] = species on record: Homo sapiens; assay: Selectivity ratio, ratio of IC50 for human ERK2 to IC50 for MEK1 (unknown origin)
Homo sapiens [7] = species on record: Homo sapiens; assay: Selectivity ratio, ratio of IC50 for human ERK2 to IC50 for COT (unknown origin)
Homo sapiens [8] = species on record: Homo sapiens; assay: Selectivity ratio, ratio of IC50 for human ERK2 to IC50 for BRAF (unknown origin)
A375-SM = assay: Antiproliferative activity against human A375SM cells harboring BRAF V600E mutant measured after 96 hrs by Cell Titer-Glo assay; assay type: functional, cell-based
Method in brief: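 Cells in DMEM/10 mM HEPES/10% FBS added after compound, incubated 96 h at 37 °C, 5% CO2; equilibrated 15 min at room temperature, viability by CellTiter-Glo luminescence. IC50 from 10-point, 3-fold titration curves.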

[9] = Solubility in human FaSSIF at pH 6.5; assay type: physicochemical
Method in brief: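 Solubility measured in human fasted-state simulated intestinal fluid at pH 6.5.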

[10] = Inhibition of ERK (unknown origin) assessed as inhibition of RSK phosphorylation; set-up: species or system Homo sapiens

Mitogen-activated protein kinase 1 (Homo sapiens, UniProt P28482), sequence (P28482 whole entry): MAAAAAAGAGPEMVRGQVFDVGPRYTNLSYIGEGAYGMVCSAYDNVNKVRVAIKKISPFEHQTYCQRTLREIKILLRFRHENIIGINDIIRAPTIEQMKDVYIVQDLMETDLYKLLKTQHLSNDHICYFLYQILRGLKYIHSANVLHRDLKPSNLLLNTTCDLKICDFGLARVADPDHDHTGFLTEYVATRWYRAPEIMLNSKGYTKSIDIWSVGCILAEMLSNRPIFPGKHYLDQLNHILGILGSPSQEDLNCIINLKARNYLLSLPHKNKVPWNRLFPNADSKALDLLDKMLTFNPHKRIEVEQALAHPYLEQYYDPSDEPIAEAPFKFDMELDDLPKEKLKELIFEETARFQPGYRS
Mitogen-activated protein kinase 1 (Mus musculus, UniProt P63085), sequence (P63085 whole entry): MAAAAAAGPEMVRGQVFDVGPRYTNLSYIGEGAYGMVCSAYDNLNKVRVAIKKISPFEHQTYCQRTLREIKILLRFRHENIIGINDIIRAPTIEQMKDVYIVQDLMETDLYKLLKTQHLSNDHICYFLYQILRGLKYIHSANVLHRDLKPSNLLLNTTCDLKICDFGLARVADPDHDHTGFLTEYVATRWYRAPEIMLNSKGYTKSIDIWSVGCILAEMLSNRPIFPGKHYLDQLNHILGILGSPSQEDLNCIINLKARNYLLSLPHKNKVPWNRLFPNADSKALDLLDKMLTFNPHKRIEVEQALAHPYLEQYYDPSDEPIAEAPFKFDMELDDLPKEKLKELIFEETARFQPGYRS
Cytochrome P450 3A4, sequence (P08684 whole entry): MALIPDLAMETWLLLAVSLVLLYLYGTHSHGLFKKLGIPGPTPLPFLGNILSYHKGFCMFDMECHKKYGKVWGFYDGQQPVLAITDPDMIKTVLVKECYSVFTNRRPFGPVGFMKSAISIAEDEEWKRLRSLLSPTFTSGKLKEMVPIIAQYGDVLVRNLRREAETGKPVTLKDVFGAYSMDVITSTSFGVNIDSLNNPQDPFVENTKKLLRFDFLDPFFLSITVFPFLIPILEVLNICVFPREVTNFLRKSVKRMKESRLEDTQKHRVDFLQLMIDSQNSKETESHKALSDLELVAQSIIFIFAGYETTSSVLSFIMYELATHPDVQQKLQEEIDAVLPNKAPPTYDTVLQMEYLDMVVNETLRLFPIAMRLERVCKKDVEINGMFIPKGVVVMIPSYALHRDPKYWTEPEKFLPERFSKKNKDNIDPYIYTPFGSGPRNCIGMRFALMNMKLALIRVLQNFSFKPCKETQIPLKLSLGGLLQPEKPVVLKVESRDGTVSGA
Voltage-gated inwardly rectifying potassium channel KCNH2, sequence (Q12809 whole entry): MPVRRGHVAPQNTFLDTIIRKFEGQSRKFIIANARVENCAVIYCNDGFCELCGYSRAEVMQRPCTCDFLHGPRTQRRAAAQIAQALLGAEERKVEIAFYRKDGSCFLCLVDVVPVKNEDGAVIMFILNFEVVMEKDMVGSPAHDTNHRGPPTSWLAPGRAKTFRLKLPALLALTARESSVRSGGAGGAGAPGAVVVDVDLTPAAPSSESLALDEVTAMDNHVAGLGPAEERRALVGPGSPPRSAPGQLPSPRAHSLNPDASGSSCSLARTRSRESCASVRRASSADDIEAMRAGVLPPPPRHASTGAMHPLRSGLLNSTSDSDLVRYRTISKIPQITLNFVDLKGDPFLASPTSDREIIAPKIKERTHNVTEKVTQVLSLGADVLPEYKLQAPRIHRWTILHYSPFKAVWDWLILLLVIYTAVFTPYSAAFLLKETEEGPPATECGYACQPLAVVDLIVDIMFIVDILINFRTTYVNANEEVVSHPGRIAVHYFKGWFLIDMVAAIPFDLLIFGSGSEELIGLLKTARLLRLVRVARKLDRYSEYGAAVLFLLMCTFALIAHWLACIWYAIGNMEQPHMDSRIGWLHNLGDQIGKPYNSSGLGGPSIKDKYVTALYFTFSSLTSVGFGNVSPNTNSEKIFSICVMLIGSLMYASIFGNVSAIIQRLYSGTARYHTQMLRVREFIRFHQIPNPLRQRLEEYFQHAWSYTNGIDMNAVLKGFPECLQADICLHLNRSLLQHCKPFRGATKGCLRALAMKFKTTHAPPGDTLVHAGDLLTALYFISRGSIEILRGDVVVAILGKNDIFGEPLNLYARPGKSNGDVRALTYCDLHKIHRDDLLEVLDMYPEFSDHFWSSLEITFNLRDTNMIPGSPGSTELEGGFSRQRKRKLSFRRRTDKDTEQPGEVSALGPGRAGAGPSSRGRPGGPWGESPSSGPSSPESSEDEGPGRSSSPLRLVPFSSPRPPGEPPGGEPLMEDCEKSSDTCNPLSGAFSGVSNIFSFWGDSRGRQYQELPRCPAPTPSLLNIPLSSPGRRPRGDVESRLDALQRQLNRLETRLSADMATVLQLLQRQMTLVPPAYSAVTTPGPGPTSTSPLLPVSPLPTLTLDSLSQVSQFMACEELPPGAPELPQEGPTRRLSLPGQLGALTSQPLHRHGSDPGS

For `Cc1cc(-c2n[nH]c3cc(NC(=O)Nc4ccccc4)ncc23)ccn1`, the IC50 [1] was > 10000 nM.
With `Cc1cc(-c2n[nH]c3cc(NC(=O)OCc4ccccc4)ccc23)ccn1` the IC50 [2] was > 3000 nM.
With `C[C@@H](NC(=O)Nc1cc2[nH]nc(-c3cnn(C)c3)c2cn1)c1ccccc1` the IC50 (Cytochrome P450 3A4) was 380 nM, the IC50 [3] was > 20000 nM and the IC50 [1] was 110 nM. It also gave an IC50 [4] of 0.3 nM.
With `Cc1cc(-c2n[nH]c3cc(NC(=O)NCc4ccccc4)ncc23)ccn1` the Ratio IC50 (Homo sapiens [5]) was < 100, the Ratio IC50 (Homo sapiens [6]) was < 100 and the IC50 [2] was 0.2 nM. For the same compound, the Ratio IC50 (Homo sapiens [7]) was < 100, the Ratio IC50 (Homo sapiens [8]) was < 100 and the IC50 [1] was 220 nM. It also gave an IC50 [4] of 0.9 nM.
Work on `O=C(Nc1ccc2[nH]nc(-c3ccncc3)c2c1)[C@@H]1CCN(CC(=O)N2CCN(c3ccc(-c4ncccn4)cc3)CC2)C1` yielded an IC50 (A375-SM) of 39 nM, a solubility [9] of 38 µM (≈ 22.3 µg/mL) and an IC50 [10] of 57 nM.
Work on `Cc1cc(-c2n[nH]c3cc(Nc4nccs4)ncc23)ccn1` yielded an IC50 [4] of 56 nM.
